In assay [1] the target is 5-hydroxytryptamine receptor 4 (Cavia porcellus, UniProt O70528). The assay can be described thus: Displacement of [3H]GR113808 from Dunkin-Hartley guinea pig brain striatum 5HT4R after 30 mins. The method in brief:
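Striatal crude membranes from decapitated guinea pigs, diluted in 50 mM Hepes pH 7.4, were incubated with [3H]17 (0.2 nM final) at 37 °C for 30 min. Separation by rapid filtration on PEI-treated GF/B filters, then scintillation counting. Nonspecific binding was defined with 30 µM 5-HT. Ki was derived as IC50/(1+L/Kd). Mean ± SEM of 3 independent determinations run in duplicate.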

Assay [2] concerns the target T1, 5-hydroxytryptamine receptor 4 (Homo sapiens, UniProt Q13639). The assay can be described thus: Antagonist activity at Rluc-tagged human 5HT4R expressed in human SH-SY5Y cells assessed as inhibition of serotonin-induced receptor/Gbeta1 coupling by BRET assay. The assay is classed as cell-based. In short, it runs like this:
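Cell-free BRET on enriched membranes (5 µg protein in PBS) from […] neuroblastoma cells retrovirally co-expressing Rluc-tagged human 5-HT4R and RGFP-fused Gβ1. Coupling was induced with 100 nM serotonin and inhibited by ligand at 8 log-spaced concentrations. IC50 for 50% inhibition of coupling was computed from the concentration-inhibition curves.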

Assay [3] addresses T1, 5-hydroxytryptamine receptor 4. Kind of assay: Partial agonist activity at Rluc-tagged human 5HT4R expressed in human SH-SY5Y cells assessed as effect on serotonin-induced receptor/Gbeta1 coupling by BRET assay. In kind it is cell-based. In short, it runs like this:
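BRET on membranes (5 µg protein in PBS) from […] cells co-expressing Rluc-human 5-HT4R and RGFP-Gβ1, with ligand at 10 µM. The baseline recorded without ligand was subtracted, and the BRET ratio was expressed relative to that obtained with 10 µM serotonin. Means ± SEM of 3 determinations.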
In general terms: Bioluminescence resonance energy transfer reports proximity on the nanometre scale.

Ten compounds from ChEMBL document CHEMBL3286104, “Synthesis and structure-activity relationship studies in serotonin 5-HT4 receptor ligands based on a benzo[de][2,6]naphthridine scaffold” (Eur J Med Chem, 2014) can be followed below.

Some results are limits rather than exact numbers.

T1 sequence (Q13639 whole entry, the tested form may be a part): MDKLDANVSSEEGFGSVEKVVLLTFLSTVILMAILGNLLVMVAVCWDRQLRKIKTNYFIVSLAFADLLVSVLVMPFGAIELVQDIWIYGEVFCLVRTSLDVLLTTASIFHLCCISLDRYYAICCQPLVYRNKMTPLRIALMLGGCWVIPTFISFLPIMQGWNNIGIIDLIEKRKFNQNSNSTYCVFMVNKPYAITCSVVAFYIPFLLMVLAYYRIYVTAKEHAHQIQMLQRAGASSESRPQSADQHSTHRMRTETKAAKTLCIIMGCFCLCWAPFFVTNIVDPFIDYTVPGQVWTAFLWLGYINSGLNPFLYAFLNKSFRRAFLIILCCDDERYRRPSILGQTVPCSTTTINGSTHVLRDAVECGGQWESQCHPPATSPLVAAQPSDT
Sequence of 5-hydroxytryptamine receptor 4 (Cavia porcellus, UniProt O70528) (O70528 whole entry): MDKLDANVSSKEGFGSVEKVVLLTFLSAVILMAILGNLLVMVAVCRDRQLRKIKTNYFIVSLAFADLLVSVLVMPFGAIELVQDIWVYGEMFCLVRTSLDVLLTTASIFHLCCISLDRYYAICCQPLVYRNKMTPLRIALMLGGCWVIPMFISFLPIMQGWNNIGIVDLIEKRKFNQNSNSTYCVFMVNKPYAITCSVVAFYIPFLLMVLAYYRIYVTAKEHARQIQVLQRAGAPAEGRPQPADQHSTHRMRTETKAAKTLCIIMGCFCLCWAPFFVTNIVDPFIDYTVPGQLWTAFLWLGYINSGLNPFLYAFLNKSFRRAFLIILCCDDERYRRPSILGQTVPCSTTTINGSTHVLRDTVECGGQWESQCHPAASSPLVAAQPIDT

`COc1cc(C(=O)OCCCN2CCCCC2)c2ccccc2n1`: the Ki (in general, a measure of affinity in units of concentration, obtained from inhibition or displacement) in assay [1] was found to be 52 nM. Also, the 50% inhibitory concentration (IC50) – broadly, the point on the concentration scale where inhibition reaches its midpoint – in assay [2] is 203 nM.
Compound `COc1cc(C(=O)NCCCN2CCCCC2)c2ccccc2n1` came in with a Ki in assay [1] of over 1000 nM.
Turning to `COc1cc2c3c(cccc3n1)CN(CCCN1CCCCC1)C2=O`, affinity in assay [1] was put at a Ki of 283 nM. Further, in assay [2], the IC50 stood at 916 nM.
For `COc1cc2c3c(cccc3n1)C(=O)N(CCCN1CCCCC1)C2=O`, in that order: 44 nM and 110 nM.
`O=C1c2cc(Cl)nc3cccc(c23)CN1CCCN1CCCCC1` gave a Ki in assay [1] of 563 nM. The half-maximal inhibitory concentration (IC50) in assay [3] is 195 nM.
In assay [1], `O=C1c2cccc3nc(Cl)cc(c23)C(=O)N1CCCN1CCCCC1` came in with a Ki of 105 nM. In addition, the IC50 in assay [2] was found to be 453 nM.
As for `O=C1c2cc(N3CCCC3)nc3cccc(c23)CN1CCCN1CCCCC1`, the Ki in assay [1] was over 1000 nM.
In the case of `O=C1c2cccc3nc(N4CCCC4)cc(c23)C(=O)N1CCCN1CCCCC1`, the Ki in assay [1] was over 1000 nM.
`O=C1c2cccc3nc(N4CCCCC4)cc(c23)C(=O)N1CCCN1CCCCC1` returned a Ki in assay [1] of 344 nM.
As to `COc1cc(N)c(Cl)cc1C(=O)OCCCN1CCCCC1`, the Ki in assay [1] amounted to 19 nM. In assay [3], the IC50 was determined as 49 nM.
